Data taken from article PMC7558257 (Acta Pharmaceutica Sinica. B, 2020).

How the values were obtained:
[1] = target: Human dihydroorotate dehydrogenase (DHODH) (Homo sapiens, UniProt Q02127); assay: In vitro DHODH enzyme inhibition assay; type: biochemical; settings: for inhibition at 10 µM: read-out: Inhibition (%) at 10 μmol/L; for potency loss relative to naphthyl compound 24: vs. 24
[2] = test system: collagen-induced arthritis (CIA) in Wistar rats; assay: Collagen-induced arthritis; type: in vivo; settings: for arthritis score (stabilized, lastly): scale 0-4, model group around 2.3; for volumes of paws in CIA rats compared to model rats: orally once a day for 28 days, methotrexate 0.3 mg/kg
Summary of the method: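 Adult male Wistar rats (130–150 g) were immunized with emulsified bovine type II collagen on Days 1 and 7. Dosing was oral, once daily for 28 days, with 0.5% CMC-Na vehicle. Arthritis was scored 0–4 daily, blinded. Body weight was taken every 3 days, plus hind-paw volume and terminal joint histopathology. Data are mean ± SEM.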

[3] = In vivo single dose PK study in rats; settings: male, Sprague-Dawley, rat, plasma
Summary of the method: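 Male Sprague–Dawley rats (n = 3 per route) received the test compound at 1 mg/kg i.v. or 10 mg/kg p.o. Heparinized blood was sampled at 5, 15 and 30 min and at 1, 2, 4, 8 and 24 h. Levels were quantified by LC/MS/MS, with noncompartmental PK analysis. For i.v., Cmax was taken as C0.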

[4] = test system: ICR mice; assay: Acute toxicity study in mice; type: in vivo

Human dihydroorotate dehydrogenase (DHODH), sequence (Q02127 whole entry): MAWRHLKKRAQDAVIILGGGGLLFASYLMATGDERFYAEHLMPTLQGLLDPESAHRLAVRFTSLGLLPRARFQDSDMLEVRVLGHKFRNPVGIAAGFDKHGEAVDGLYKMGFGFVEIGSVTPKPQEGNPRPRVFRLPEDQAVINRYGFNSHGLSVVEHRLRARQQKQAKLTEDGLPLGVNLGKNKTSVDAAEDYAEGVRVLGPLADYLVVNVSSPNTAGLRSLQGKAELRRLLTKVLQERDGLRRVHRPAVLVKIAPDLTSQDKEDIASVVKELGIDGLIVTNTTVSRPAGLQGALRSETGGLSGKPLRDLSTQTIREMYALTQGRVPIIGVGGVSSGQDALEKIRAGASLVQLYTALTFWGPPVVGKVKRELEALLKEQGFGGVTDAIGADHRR

O=C(COc1ccc([N+](=O)[O-])cc1)Nc1ccccc1C(=O)O [Compound 9, 2-(2-(4-Nitrophenoxy)acetamido)benzoic acid]
inhibition at 10 µM [1]: 45.3%

O=C(COc1ccccc1)Nc1ccccc1C(=O)O [Compound 10]
inhibition at 10 µM [1]: 31.7%

C/C(=C\c1ccccc1)C(=O)Nc1ccccc1C(=O)O [Compound 11]
inhibition at 10 µM [1]: 85.6%

C/C(=C\c1ccc(C(F)(F)F)cc1)C(=O)Nc1ccccc1C(=O)O [Compound 12]
IC50 [1]: 1040 ± 40 nM | inhibition at 10 µM [1]: 82.3%

C/C(=C\c1ccc(C(F)(F)F)nc1)C(=O)Nc1ccccc1C(=O)O [Compound 13]
IC50 [1]: 6110 ± 102 nM | inhibition at 10 µM [1]: 69.3%

COc1ccc(/C=C(\C)C(=O)Nc2ccccc2C(=O)O)cc1 [Compound 14]
IC50 [1]: 561 ± 14 nM | inhibition at 10 µM [1]: 88.7%

C/C(=C\c1ccc(C(C)(C)C)cc1)C(=O)Nc1ccccc1C(=O)O [Compound 15]
IC50 [1]: 836 ± 21 nM | inhibition at 10 µM [1]: 86.6%

C/C(=C\c1ccc(C)c(C)c1)C(=O)Nc1ccccc1C(=O)O [Compound 16]
IC50 [1]: 394 ± 4 nM | inhibition at 10 µM [1]: 92.9%

C/C(=C\c1ccc(C)c(Cl)c1)C(=O)Nc1ccccc1C(=O)O [Compound 17]
IC50 [1]: 384 ± 16 nM | inhibition at 10 µM [1]: 91%

C/C(=C\c1ccc(Cl)c(C(F)(F)F)c1)C(=O)Nc1ccccc1C(=O)O [Compound 18]
IC50 [1]: 894 ± 63 nM | inhibition at 10 µM [1]: 84.6%

C/C(=C\c1ccc(Cl)c(Cl)c1)C(=O)Nc1ccccc1C(=O)O [Compound 19]
IC50 [1]: 529 ± 24 nM | inhibition at 10 µM [1]: 91.7%

COc1ccc(/C=C(\C)C(=O)Nc2ccccc2C(=O)O)cc1OC [Compound 20]
IC50 [1]: 612 ± 11 nM | inhibition at 10 µM [1]: 91.5%

C/C(=C\c1cc(Cl)cc(Cl)c1)C(=O)Nc1ccccc1C(=O)O [Compound 21]
IC50 [1]: 724 ± 28 nM | inhibition at 10 µM [1]: 89.4%

C/C(=C\c1ccc2c(c1)CCC2)C(=O)Nc1ccccc1C(=O)O [Compound 22]
IC50 [1]: 252 ± 17 nM | inhibition at 10 µM [1]: 86.9%

C/C(=C\c1ccc2c(c1)CCCC2)C(=O)Nc1ccccc1C(=O)O [Compound 23]
IC50 [1]: 115 ± 1 nM | inhibition at 10 µM [1]: 85.2%

C/C(=C\c1ccc2ccccc2c1)C(=O)Nc1ccccc1C(=O)O [Compound 24]
IC50 [1]: 75 ± 2 nM | inhibition at 10 µM [1]: 93.9%

COc1ccc2cc(/C=C(\C)C(=O)Nc3ccccc3C(=O)O)ccc2c1 [Compound 25]
IC50 [1]: 129 ± 8 nM | inhibition at 10 µM [1]: 88.2%

C/C(=C\c1ccc2cc(Br)ccc2c1)C(=O)Nc1ccccc1C(=O)O [Compound 26]
IC50 [1]: 448 ± 8 nM | inhibition at 10 µM [1]: 85.4%

C/C(=C\c1ccc2c(Cl)cccc2c1)C(=O)Nc1ccccc1C(=O)O [Compound 27]
IC50 [1]: 256 ± 9 nM | inhibition at 10 µM [1]: 96.8%

C/C(=C\c1ccc2ccccc2c1F)C(=O)Nc1ccccc1C(=O)O [Compound 28]
IC50 [1]: 57 ± 2 nM | inhibition at 10 µM [1]: 89.3%

C/C(=C\c1ccc2ccccc2c1Cl)C(=O)Nc1ccccc1C(=O)O [Compound 29]
IC50 [1]: 78 ± 3 nM | inhibition at 10 µM [1]: 96.4%

C/C(=C\c1ccc2ccccc2c1Br)C(=O)Nc1ccccc1C(=O)O [Compound 30]
IC50 [1]: 58 ± 1 nM | inhibition at 10 µM [1]: 90.2%

C/C(=C\c1cc2ccccc2cn1)C(=O)Nc1ccccc1C(=O)O [Compound 31]
IC50 [1]: 646 ± 9 nM | inhibition at 10 µM [1]: 87.4% | potency loss relative to naphthyl compound 24 [1]: 8 fold

C/C(=C\c1cc2ccccc2n1C)C(=O)Nc1ccccc1C(=O)O [Compound 32, (E)-2-(2-Methyl-3-(1-methyl-1H-indol-2-yl)acrylamido)benzoic acid]
IC50 [1]: 317 ± 8 nM | inhibition at 10 µM [1]: 84.3% | potency loss relative to naphthyl compound 24 [1]: 4 fold

C/C(=C\c1ccc(-c2ccccc2)cc1)C(=O)Nc1ccccc1C(=O)O [Compound 33]
IC50 [1]: 626 ± 13 nM | inhibition at 10 µM [1]: 89.8%

C/C(=C\c1ccc(Oc2ccccc2)cc1)C(=O)Nc1ccccc1C(=O)O [Compound 34]
IC50 [1]: 630 ± 14 nM | inhibition at 10 µM [1]: 90.4%

C/C(=C\c1cccc(Oc2ccccc2)c1)C(=O)Nc1ccccc1C(=O)O [Compound 35]
IC50 [1]: 597 ± 6 nM | inhibition at 10 µM [1]: 89.5%

O=C(COc1ccc2ccccc2c1)Nc1ccccc1C(=O)O [Compound 36]
IC50 [1]: 1870 ± 48 nM | inhibition at 10 µM [1]: 76.1%

CC(C)(Oc1ccc2ccccc2c1)C(=O)Nc1ccccc1C(=O)O [Compound 37, 2-(2-Methyl-2-(naphthalen-2-yloxy)propanamido)benzoic acid]
IC50 [1]: > 10000 nM | inhibition at 10 µM [1]: 20.3%

O=C(/C=C/c1ccc2ccccc2c1)Nc1ccccc1C(=O)O [Compound 38]
IC50 [1]: 712 ± 12 nM | inhibition at 10 µM [1]: 87.5%

O=C(Nc1ccccc1C(=O)O)/C(Cl)=C/c1ccc2ccccc2c1 [Compound 39]
IC50 [1]: 61 ± 1 nM | inhibition at 10 µM [1]: 88.6%

O=C(Nc1ccccc1C(=O)O)/C(Br)=C/c1ccc2ccccc2c1 [Compound 40]
IC50 [1]: 85 ± 4 nM | inhibition at 10 µM [1]: 88.6%

CC/C(=C\c1ccc2ccccc2c1)C(=O)Nc1ccccc1C(=O)O [Compound 41]
IC50 [1]: 606 ± 31 nM | inhibition at 10 µM [1]: 82.8%

C/C(=C\c1ccc2ccccc2c1)C(=O)Nc1ccc(F)cc1C(=O)O [Compound 42]
improvement in potency for inhibition of DHODH vs. 24 ([1]; 42 vs. 24): 1 fold | inhibition at 10 µM [1]: 90%

C/C(=C\c1ccc2ccccc2c1)C(=O)Nc1cc(F)ccc1C(=O)O [Compound 43]
IC50 [1]: > 10000 nM | inhibition at 10 µM [1]: 34.9%

C/C(=C\c1ccc2ccccc2c1)C(=O)Nc1ccc(Cl)cc1C(=O)O [Compound 44]
IC50 [1]: 623 ± 1 nM | inhibition at 10 µM [1]: 83%

C/C(=C\c1ccc2ccccc2c1)C(=O)Nc1ccc(Br)cc1C(=O)O [Compound 45]
IC50 [1]: 1820 ± 20 nM | inhibition at 10 µM [1]: 80.8%

C/C(=C\c1ccc2ccccc2c1)C(=O)Nc1ccc(C)cc1C(=O)O [Compound 46]
IC50 [1]: 688 ± 6 nM | inhibition at 10 µM [1]: 82.9%

COc1ccc(NC(=O)/C(C)=C/c2ccc3ccccc3c2)c(C(=O)O)c1 [Compound 47]
IC50 [1]: > 10000 nM | inhibition at 10 µM [1]: 48.2%

C/C(=C\c1ccc2ccccc2c1)C(=O)Nc1ccc(C(F)(F)F)cc1C(=O)O [Compound 48]
IC50 [1]: 874 ± 5 nM | inhibition at 10 µM [1]: 87.4%

C/C(=C\c1ccc2ccccc2c1)C(=O)Nc1sccc1C(=O)O [Compound 49]
IC50 [1]: 2130 ± 110 nM | inhibition at 10 µM [1]: 79.3%

C/C(=C\c1ccc2ccccc2c1)C(=O)Nc1ccncc1C(=O)O [Compound 50, (E)-4-(2-Methyl-3-(naphthalen-2-yl)acrylamido)nicotinic acid]
IC50 [1]: 1691 ± 14 nM | inhibition at 10 µM [1]: 74.1%

C/C(=C\c1ccc2ccccc2c1)C(=O)Nc1ccccc1C(N)=O [Compound 51]
IC50 [1]: 5350 ± 172 nM | inhibition at 10 µM [1]: 66.9%

COC(=O)c1ccccc1NC(=O)/C(C)=C/c1ccc2ccccc2c1 [Compound 52, Methyl (E)-2-(2-methyl-3-(naphthalen-2-yl)acrylamido)benzoate]
DHODH inhibition, result in words [1]: completely inactive | IC50 [1]: > 10000 nM | inhibition at 10 µM [1]: 29.6%

C/C(=C\c1ccc2ccccc2c1F)C(=O)Nc1ccc(F)cc1C(=O)O [Compound 53]
inhibition at 10 µM [1]: 98%

C/C(=C\c1ccc2ccccc2c1Cl)C(=O)Nc1ccc(F)cc1C(=O)O [Compound 54]
arthritis score (stabilized, lastly) ([2]; 10 mg/kg orally once a day for 28 days): around 1 | arthritis score (stabilized, lastly) ([2]; 30 mg/kg orally once a day for 28 days): ~0.6 | histopathological symptoms of arthritis in ankle joints (H&E) ([2]; 54 at 10 and 30 mg/kg, after four weeks of therapy, dose-dependent): significantly alleviated | volumes of paws in CIA rats compared to model rats ([2]; 54 at 10 and 30 mg/kg): significantly decreased | inhibition at 10 µM [1]: 98.7% | AUC ([3]; iv, 1 mg/kg): 381 µg·h/mL | Cmax ([3]; iv, 1 mg/kg): 31.5 µg/mL | Vd ([3]; iv, 1 mg/kg): 0.069 L/kg | clearance ([3]; iv, 1 mg/kg): 2.6 mL/h/kg | half-life ([3]; iv, 1 mg/kg): 18.1 h | bioavailability ([3]; oral, 10 mg/kg): 67.1% | AUC ([3]; po, 10 mg/kg): 2560 µg·h/mL | Cmax ([3]; po, 10 mg/kg): 77.8 µg/mL | Tmax ([3]; po, 10 mg/kg): 4.67 h | half-life ([3]; po, 10 mg/kg): 21.5 h | behavior and mortality ([4]; single intragastric dose 300 and 500 mg/kg, 14 days observation, n = 3): No obvious abnormal in behaviors or mortality | morphological examination of liver and kidney ([4]; single intragastric dose 300 and 500 mg/kg, day 14): did not find remarkable injury | body weight change compared to control group ([4]; single intragastric dose 300 and 500 mg/kg, end of experiment (day 14)): no significant change in body weight | tolerated dose ([4]; single intragastric dose, mice): ≥ 500 mg/kg

C/C(=C\c1ccc2ccccc2c1Br)C(=O)Nc1ccc(F)cc1C(=O)O [Compound 55]
inhibition at 10 µM [1]: 98.6%

CN(Cc1cnc2nc(N)nc(N)c2n1)c1ccc(C(=O)N[C@@H](CCC(=O)O)C(=O)O)cc1 [methotrexate, reference compound]
volumes of paws in CIA rats compared to model rats ([2]; 54 at 10 and 30 mg/kg): significantly decreased
